Data set [1] can be described thus: Tested for the dissociation constant of the compound. Format: ADME.
The species named for data set [2] is Cavia porcellus. In words: Ability to bind to guinea pig atrial homogenate. The note with it: Cardiac atrium. In outline:
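Guinea pig left and right atria were blotted 90 s, weighed, and homogenized (6%, g/v) in ice-cold 0.067 M Sørensen phosphate buffer, pH 7.4, for three 20-s bursts. Radiolabeled drug (3.3×10^-6 M) was incubated with 4% (g/v) homogenate for 90 min at room temperature under partial saturation. Total aliquot and supernatant after 145000g, 15 h, 25 °C were counted. Result given as log B/F.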

A short description of data set [3]: Partition coefficient (logP). The format is physicochemical. The following applies: octanol/water.
For data set [4], the target named is T1, Albumin (Homo sapiens, UniProt P02768). In words: Ability to bind to human serum albumin (HSA).
T1 sequence (P02768 whole entry): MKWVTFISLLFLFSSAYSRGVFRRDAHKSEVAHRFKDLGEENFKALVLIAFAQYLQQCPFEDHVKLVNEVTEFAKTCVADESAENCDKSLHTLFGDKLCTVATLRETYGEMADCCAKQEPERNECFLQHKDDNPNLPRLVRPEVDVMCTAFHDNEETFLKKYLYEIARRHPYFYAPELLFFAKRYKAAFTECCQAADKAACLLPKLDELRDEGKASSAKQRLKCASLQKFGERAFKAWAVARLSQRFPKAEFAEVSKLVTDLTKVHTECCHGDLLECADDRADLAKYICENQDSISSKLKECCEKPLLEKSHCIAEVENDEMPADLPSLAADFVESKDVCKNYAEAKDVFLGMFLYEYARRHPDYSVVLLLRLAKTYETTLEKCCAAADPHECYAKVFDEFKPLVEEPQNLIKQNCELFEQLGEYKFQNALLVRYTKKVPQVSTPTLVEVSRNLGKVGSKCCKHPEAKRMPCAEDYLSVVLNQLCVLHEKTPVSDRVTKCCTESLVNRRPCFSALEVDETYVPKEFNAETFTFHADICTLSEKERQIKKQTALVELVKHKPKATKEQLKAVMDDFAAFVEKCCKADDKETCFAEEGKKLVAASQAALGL
The target in data set [5] is T1, Albumin. Put plainly: Ability to bind to human serum albumin. In outline:
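Purified human serum albumin, 4% (g/v), with radiolabeled drug at 3.3×10^-6 M in 0.067 M Sørensen phosphate buffer pH 7.4 (partial saturation). Incubated 90 min at room temperature. Radioactivity counted in an aliquot before and after centrifugation at 145000g for 15 h at 25 °C. Binding expressed as log B/F.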

Each structure is given as a SMILES string.

What is called pKa is the negative logarithm of the acid dissociation constant. Read a high pKa as a group that holds its proton tightly. As for `COc1ccc(CCN(C)CCCC(C#N)(c2ccc(OC)c(OC)c2)C(C)C)cc1OC` (configuration not stated), the pKa in data set [1] is 9.2. For the same compound, the Log B/F in data set [2] was found to be 0.114.

`OC[C@H]1O[C@@](CO)(O[C@H]2O[C@H](CO)[C@@H](O)[C@H](O)[C@H]2O)[C@@H](O)[C@@H]1O` had a Log B/F in data set [2] of -4.

In general, logP refers to the decadic logarithm of the partition coefficient of the neutral form, usually between octanol and water. Take `C=CCc1ccccc1OCC(O)CNC(C)C` (configuration not stated) [ALPRENOLOL]: the logP in data set [3] (read-out: logP) was determined as 3.1. For the same compound, in data set [2], the Log B/F is -0.158.

The compound `CCCNC(C)C(=O)Nc1c(C)csc1C(=O)OC` (configuration not stated) [ARTICAINE] showed a logP in data set [3] of 2.41. The same compound registered a pKa in data set [1] of 7.8. For the same compound, the “Log B/F” value in data set [4] was -0.281; in data set [2], -0.739.

With `O=C1CCC(c2ccccc2)(C2CCN(Cc3ccccc3)CC2)C(=O)N1` (configuration not stated) [BENZETIMIDE], in data set [3] (read-out: logP), the logP was determined as 3.55. The results for the Log B/F in data set [2] and in data set [5] were -0.184 and 0.087, respectively.

As to `C[C@@H]1C[C@H]2[C@@H]3CCC4=CC(=O)C=C[C@]4(C)[C@@]3(F)[C@@H](O)C[C@]2(C)[C@@]1(O)C(=O)CO` [DEXAMETHASONE], the logP in data set [3] (read-out: logP) came to 1.74.

With `C[C@H]1O[C@@H](O[C@H]2[C@@H](O)C[C@H](O[C@H]3[C@@H](O)C[C@H](O[C@H]4CC[C@@]5(C)[C@H](CC[C@@H]6[C@@H]5CC[C@]5(C)[C@@H](C7=CC(=O)OC7)CC[C@]65O)C4)O[C@@H]3C)O[C@@H]2C)C[C@H](O)[C@@H]1O` [DIGITOXIN], in data set [3] (read-out: logP), the logP worked out at 1.76. For the same compound, in data set [4], the “Log B/F” value was 3.222.

For the compound `O=C(O)[C@H]1O[C@@H](O)[C@H](O)[C@@H](O)[C@@H]1O` [GLUCURONATE], the logP in data set [3] (read-out: logP) was -2.57. In data set [1], the pKa stood at 3.2. In addition, the results for the “Log B/F” value in data set [4] and in data set [2] were -2 and -4, respectively.

Turning to `COc1ccc2c(c1)c(CC(=O)O)c(C)n2C(=O)c1ccc(Cl)cc1` [INDOMETHACIN], the logP in data set [3] (read-out: logP) stood at 2.

Regarding `COCCc1ccc(OCC(O)CNC(C)C)cc1` (configuration not stated) [METOPROLOL], the logP in data set [3] (read-out: logP) stood at 2.34.

Consider `CCC1(c2ccccc2)C(=O)NC(=O)NC1=O` [PHENOBARBITAL], for which the logP in data set [3] (read-out: logP) is 1.43. The compound further registered a pKa in data set [1] of 7.5. Moreover, the “Log B/F” value in data set [4] stood at 0.11.

Regarding `CCC(c1ccccc1)c1c(O)c2ccccc2oc1=O` (configuration not stated) [PHENPROCOUMON], the logP in data set [3] (read-out: logP) came out at 3.62. Also, the pKa in data set [1] is 5. For the same compound, the “Log B/F” value in data set [4] was 2.128.
